Compound activity from PubChem BioAssay.
Compounds with a hit are over-represented: about 2.9% of the library has one in this group of screens.
Vif imaging – HIV Vif self-association inhibitors, primary screen, imaging, HEK293T, single point; inhibition, % at 7.49 µM; 340,000 tested, 0.35% active; AID 602346, 2012; HEK293T cells, Vif self-association by quenched fluorescence, 24 h; in the data active = inhibition above about 50%, passing the limit was not always enough
PglD DTNB – C. jejuni PglD acetyltransferase inhibitors, primary screen, biochemical, DTNB colorimetric, single point | UDP-N-acetylbacillosamine N-acetyltransferase PglD (Campylobacter jejuni) | purified PglD enzyme, DTNB colorimetric CoA detection | inhibition, % at 12.5 µM | 360,000 tested, 0.098% active; in the data active = inhibition above about 16%, passing the limit was not always enough
rRNA inh HTS – reduced GFP signal of wild-type E. coli, primary screen, bacterial rRNA inhibitor project, GFP/RFP fluorescence, OD600, single point | E. coli WT GFP vs humanized-ribosome RFP mutants, 24 h; active compounds read low; DMSO median 0, no signal -100 | GFP signal change (wild-type ribosome), % (test concentration not listed) | 350,000 tested, 1.6% active;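 active = significant combined selectivity score with lowered wild-type GFP, culture density cut under 30%, mutant RFP and density less affected; inactive = any of these conditions unmet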
FGF22 binding – binders of human FGF22 protein, primary screen, FGF22 synaptogenesis inhibitor project, biophysical, thermal shift, single point; 340,000 tested, 1.5% active; recombinant FGF22 thermal shift, SYPRO orange fluorescence; percent of sucrose octasulfate shift, DMSO zero; Fibroblast growth factor 22 (Homo sapiens), Q9HCT0; activity (Tm shift, normalised), % at 9.99 µM;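 active = mean Tm shift, scaled 0 neutral to 100 positive control, at about 1.3% or above, every replicate too, limit read from the data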
Target sequence (Q9HCT0 whole entry, looked up): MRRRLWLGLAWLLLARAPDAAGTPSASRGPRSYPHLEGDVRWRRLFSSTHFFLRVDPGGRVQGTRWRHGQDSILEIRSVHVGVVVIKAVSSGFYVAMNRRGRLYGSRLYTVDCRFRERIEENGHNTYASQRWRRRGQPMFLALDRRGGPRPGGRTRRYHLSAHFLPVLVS
Cneo AK release – Cryptococcus neoformans cell lysis inducers, primary screen, AK release luminescence, single concentration; C. neoformans lysis, adenylate kinase release luminescence, 4 h; normalised: neutral wells 0, clomiphene wells 100; lysis activity, % at 15 µM; 360,000 tested, 0.2% active; AID 651654, 2012;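 active = mean lysis activity across replicates of at least 80%, whatever share of replicates individually reach that level; inactive = mean lysis activity below 80%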
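Material: C. neoformans cells | Amount: Yeast cell density of 5 × 10^6 cells/mL | Medium: Fresh YPD growth medium | Dosing: Single dose | Times: Static 4 h at 37 °C with compound, 1 h detection | Detection: AK luminescence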
PGC1a acetyl inh – inhibitors of PGC1a acetylation signal, primary screen, cell-based, U2OS, AlphaScreen, inhibitor mode. AlphaScreen anti-acetyl-lysine; with virally co-expressed GCN5 acetyltransferase. inhibition, % at 15.6 µM. 350,000 tested, 0.17% active. AID 651687, 2012;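 active = every replicate shows inhibition of at least 40%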;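 note: 0% = neutral control wells and 100% = positive control wells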
Active calls of the source: *; / = not tested or not shown; ! = a repeat was not active.

SMILES	Vif imaging	PglD DTNB	rRNA inh HTS	FGF22 binding	Cneo AK release	PGC1a acetyl inh
C[C@@H]1CCC(=O)N(C[C@@H](C)CSc2ccc(Br)cc2)CC1	-3	2	-50	43*	0	-6
C[C@H]1CN([C@@H](C)CO)C(=O)c2cccc(NS(=O)(=O)c3cccs3)c2O[C@H]1CN(C)CC1CCCCC1	/	/	3	/	/	/
COC(=O)C1=C(C)N(C)C(=S)NC1c1ccc(Cl)cc1 (stereo not drawn)	-5	-10	-10	44*	9	/
CO[C@H]1CN(C)C(=O)c2cccc(C#N)c2OC[C@@H]2O[C@H](CC[C@H]2OC)CCN(C)C(=O)[C@H]1C	/	0	1	0	8	7
CC(C)NC(=O)N(C)C[C@@H]1OCCCC[C@@H](C)Oc2ccc(NS(=O)(=O)c3ccccc3)cc2C(=O)N([C@@H](C)CO)C[C@H]1C	/	0	-2	0	-2	-1
COc1ccccc1N(CC(=O)N(c1ccccc1)C(C)C)S(=O)(=O)c1cccs1	-3	/	-17	0	/	-10
CCOC(=O)c1cnc(-c2ccccc2)nc1N1CC(C)OC(C)C1 (stereo not drawn)	-5	/	-23	43*	/	-3
CC(C)CN1CCN(CCCOC(=O)Nc2cccc3ccccc23)CC1C (stereo not drawn)	2	0	-1	44*	-1	12
Cc1nc2ccc(C(=O)OCc3nnc(-c4ccccc4)o3)cc2nc1C	/	-2	-17	0	-2	1
Cc1oc(-c2ccc(Cl)cc2)nc1CN1CCCC(C(=O)NCc2cccnc2)C1 (stereo not drawn)	-18	-6	/	/	7	/
O=C(NCc1ccccn1)C(=O)NCc1ccccn1	8	/	21	0	/	/
C[C@@H]1CN([C@@H](C)CO)C(=O)Cc2cc(NC(=O)NC3CCCCC3)ccc2O[C@H]1CN(C)CC1CC1	/	-8	-1	0	-2	1
CNC[C@H]1Oc2ncc(C3=CCCC3)cc2C(=O)N([C@@H](C)CO)C[C@H]1C	/	/	2	/	/	2
COc1ccc(-c2cc(C(=O)Nc3ccc4c(c3)OCO4)no2)cc1	53*	-3	6	0	-3	/
CCC(=O)Nc1ccc2c(c1)OC[C@@H](C)N(Cc1ccncc1)C[C@@H](C)[C@H](OC)CN(C)C2=O	/	4	1	0	51	5
O=C(C[C@H]1CC[C@H]2[C@@H](COC[C@H](O)CN2Cc2cc(F)ccc2F)O1)N1CCc2ccccc2C1	/	8	1	0	-1	-5
COc1cccc(NC(=S)N(Cc2ccc(Cl)cc2)Cc2ccc(C(=O)O)cc2)c1	4	/	-32*	1	/	/
Cc1c(OC(C(=O)O)c2ccccc2)ccc2c(-c3ccccc3)cc(=O)oc12 (stereo not drawn)	10	/	-25*	-1	/	-8
COc1cccc(C(=O)N[C@H](C(=O)N2CCC[C@H]2C(=O)NCCc2ccccc2Cl)c2ccccc2)c1	/	/	-34*	0	/	/
COCC(=O)Nc1ccc2c(c1)OC[C@@H](C)N(CC1CCCCC1)C[C@@H](C)[C@H](OC)CN(C)C2=O	/	/	0	/	/	/
O=C(c1ccc(C(F)(F)F)cc1)C1CCCN(Cc2cccn2-c2ncccn2)C1 (stereo not drawn)	-3	6	-5	43*	5	/
Cn1c(CO)cnc1S(=O)(=O)Cc1ccc(Cl)cc1	3	-1	10	0	-3	8
O=C(Nc1cccc(NC(=O)c2cc([N+](=O)[O-])ccc2Cl)n1)c1cc([N+](=O)[O-])ccc1Cl	58*	/	/	/	/	/
CCOC(=O)c1c(NC(=O)/C=C/C(=O)O)sc(C)c1-c1ccc(C(C)(C)C)cc1	-15	/	-32	1.7*	/	47*
